The list is not random: actives were taken first. Their share in the collection is about 4.3%.
AHR act – activates the human aryl hydrocarbon receptor | P35869 | AHR-responsive luciferase reporter cells, luminescence | activation, % at 5 µM | 320,000 tested, 2.5% active; in the data active means activation above about 47%;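 further: 0% = vehicle wells and 100% = reference agonist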
SR-BI uptake up – enhances SR-BI lipid uptake from DiI-HDL | AID 504775 | activation, % at 12.5 µM | CHO ldlA[mSR-BI] cells, DiI-HDL uptake fluorescence, 3 h; 100 = double the neutral-control signal | 320,000 tested, 0.096% active;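 active means mean replicate activation of at least 60% and every replicate at or above 60%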;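 further: 0% = median plate neutral-control signal and 100% = twice that signal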
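System: CHO ldlA[mSR-BI] cells / Medium: HEPES-buffered (25 mM, pH 7.4) F12 plus 0.5% BSA / Probe or stimulus: labelled HDL, 10 µg/mL / Doses: single compound concentration, delivered by pin transfer / Schedule: 3 h, 37 °C / Measured by: DiI fluorescence, bottom read / Measure: cell-associated DiI fluorescence as measure of HDL uptake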
SR-BI DiI inh – mouse SR-BI HDL lipid transfer inhibition; Q61009; ldlA[mSR-BI] CHO cells, DiI-HDL uptake fluorescence, 3 h; inhibition, % at 12.5 µM; 320,000 tested, 0.96% active; AID 488896;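 active means mean replicate inhibition of at least 70% and a set share of replicates each scoring 70 or more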;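 further: 0% = median of neutral control wells and 100% = median of positive control wells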
Target sequence (Q61009 whole entry, looked up): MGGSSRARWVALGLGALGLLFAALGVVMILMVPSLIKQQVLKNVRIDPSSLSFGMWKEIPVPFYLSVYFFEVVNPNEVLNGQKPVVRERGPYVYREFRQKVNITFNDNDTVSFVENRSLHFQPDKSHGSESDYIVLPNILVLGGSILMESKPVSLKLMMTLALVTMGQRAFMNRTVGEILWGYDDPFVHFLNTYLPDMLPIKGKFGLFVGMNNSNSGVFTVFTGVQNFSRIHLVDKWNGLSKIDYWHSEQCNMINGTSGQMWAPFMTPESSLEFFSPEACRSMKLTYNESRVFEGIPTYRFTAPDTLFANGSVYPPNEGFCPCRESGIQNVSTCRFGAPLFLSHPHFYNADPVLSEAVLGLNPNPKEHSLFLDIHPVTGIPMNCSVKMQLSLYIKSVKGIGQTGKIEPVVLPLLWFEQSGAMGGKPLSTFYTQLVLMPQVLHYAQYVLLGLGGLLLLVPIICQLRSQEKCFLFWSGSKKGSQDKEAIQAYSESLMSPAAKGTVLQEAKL
Lipid droplet – hepatic lipid droplet formation modulation | AML12 mouse hepatocytes, oleate lipid droplets, BODIPY imaging | inhibition, % at 6.5 µM | 240,000 tested, 0.4% active | AID 1656;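 active means lipid droplet intensity inhibited by at least 50%, with more than 500 cells counted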
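Assay system: AML12 hepatocytes (mouse); Probe or stimulus: oleic acid at 100 µM to induce lipid droplet formation; Dosing: compound at 6.5 µM only; Schedule: compound with oleate, overnight; Detection: fluorescence imaging, 20x objective, two fields per well; Measure: % inhibition of lipid droplet signal.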
CR mimetic SO – yeast age-related superoxide inhibition as caloric restriction mimetic; S. cerevisiae aged cells, superoxide DHE fluorescence; active compounds read low; superoxide response (% of plate mean), % at 10 µM; 330,000 tested, 0.18% active; AID 2690;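 active means superoxide response under a set limit, about three screen SD below normal, cut at about 65% in these data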;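 further: yeast aged for seven days with compound at 30 °C before DHE staining; 100% = average MFI of all compound-treated wells on the plate with controls excluded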
SMARCA2 act – increases SMARCA2 function in MMTV reporter cells; activation, % at 9.1 µM; 370,000 tested, 1% active; MG213 cells, MMTV-luciferase reporter, dexamethasone, overnight; in the data active means activation above about 7.8%;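 further: 0% = vehicle wells and 100% = reference activator wells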
* hit, by the source's call; · = no result shown.

SMILES	AHR act	SR-BI uptake up	SR-BI DiI inh	Lipid droplet	CR mimetic SO	SMARCA2 act
COC(=O)c1ccc2nc(-c3ccc(C)cc3)c(Cc3cccc(F)c3)n2c1	·	·	·	·	·	7.9*
COc1ccc(OC)c(C2=NOC(C(=O)N3CCN(c4ccccc4)CC3)C2)c1 (configuration not stated)	1	-71	71*	·	112	-4
COc1ccc(-c2cc3nc(-c4ccccc4)cc(N4CCC5(CC4)OCCO5)n3n2)cc1	2	-62	62	·	91	2
O=C(NC(=S)Nc1ccccc1O)c1cccnc1	58*	1	-1	5	95	-1
COc1ccc(C)cc1NC(=O)NNC(=O)c1ccoc1C	10	0	0	16	102	1
O=[N+]([O-])c1cccc(C2=Nn3c(nnc3-c3ccccc3)SC2)c1	·	·	·	·	·	-5
C=CC[C@@]1(c2ccc(Br)cc2OC)Oc2ccccc2-c2nccnc21	·	·	·	·	·	-4
COc1ccccc1NC(=O)NC1CCCc2ccccc21 (configuration not stated)	14	-70	70	-12	103	-2
O=C(CNc1ccc(Br)cc1)c1ccc(O)cc1	0	12	-12	-7	91	2
COCCCn1nnnc1SCC(=O)N1c2ccccc2CC1C (configuration not stated)	5	-9	9	0	96	1
C[n+]1c2n(c3ccccc31)N=C(c1ccc(Br)cc1)CS2	60*	-6	6	-18	106	-5
Cc1ccc(NC(=O)c2ccc(F)cc2)cc1S(=O)(=O)N1CCCCCC1	0	-46	46	-25	88	-5
Cc1ccc(-c2cc(-c3nnc(SCC(=O)Nc4ccc(OCc5ccccc5)cc4)n3N)[nH]n2)cc1	·	·	·	·	·	3
Cc1ccc(NC(=S)NNC(=O)c2ccccc2OC(F)F)cc1	102*	11	-11	·	105	-3
COc1ccc(/C=N/NC(=O)c2ccoc2C)cc1CN1CCN(c2ccc(F)cc2)CC1	73*	-21	21	-11	108	2
CC(C)CCNC(=O)C1CCCN(C(=O)c2ccc3c(c2)NC(=O)CS3)C1 (configuration not stated)	·	·	·	·	·	2
CC1C/C(=N/Nc2nc3ccccc3[nH]2)CC(C)(C)C1 (configuration not stated)	89*	19	-19	16	81	-2
COc1ccc(-c2[nH]c(-c3ccc(Cl)cc3)nc2SCC(=O)Nc2nccs2)cc1	62*	-83	83*	-3	95	-4
O=C(NCc1ccccc1F)C1CCCN(c2cnccn2)C1 (configuration not stated)	24	·	-3	-1	75	-1
CCc1cc2c(=O)c(-c3cscn3)coc2c(CN(C)C)c1O	30	-7	7	-30	115	1
Cc1nn2c3ccccc3nc2c2ccccc12	59*	14	-14	·	102	7
CS(=O)(=O)c1cccc(C(=O)OCC(=O)c2ccc3c(c2)OCCO3)c1	·	17	-17	·	·	4
C(=N\Nc1nc2ccccc2s1)/c1ccc2c(c1)OCO2	112*	-16	16	23	111	5
Cc1ccc(NC(=O)[C@H]2CC(=O)O[C@@H]2c2ccccc2)cc1C	·	·	·	·	·	-4
CCOc1ccc(/C=C/C(=O)OCC(=O)NCCc2ccc(OCC)c(OCC)c2)cc1OC	-1	-73	73*	·	99	-2
SMILES	AHR act	SR-BI uptake up	SR-BI DiI inh	Lipid droplet	CR mimetic SO	SMARCA2 act
C[C@@H]1COc2cc(NCCO)ccc2S(=O)(=O)N1	·	·	·	·	·	-2
O=S1(=O)c2ccc(N3CCN(Cc4ccccc4F)CC3)cc2Oc2ccccc2CN1Cc1cn(Cc2cccc(C(F)(F)F)c2)nn1	·	·	·	·	·	-3
Brc1ccc(N2O[C@H]3C=C[C@@H]2C3)nc1	·	·	·	·	·	2
Clc1cccc(Oc2ncc(CN3CCOCC3)s2)c1	5	20	-20	·	85	7.9*
CCC1=[N+](CC(=O)c2ccc(C)cc2)CCn2cccc21	23	-27	27	6	97	-2
O=C(Nc1ccc2c(c1)OCO2)c1cc(Cl)ccn1	67*	-8	8	·	92	4
CCOC(=O)[C@@]12CN(C(=O)OC(C)(C)C)CC=C1N(Cc1ccc(OC)cc1)C(=O)[C@H]2CC(=O)NCCCCc1ccccc1	·	·	·	·	·	-3

High-throughput results (PubChem)
